# NPY Y1 blocker = antagonists of human neuropeptide Y receptor Y1. inhibition, % at 3.6 µM. P25929. hit rate 1% among 200,000. HEK293-CNG Y1 cells, membrane potential fluorescence; NPY at EC95, then isoproterenol. AID 1040;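 active = inhibition above the campaign mean inhibition of all tested compounds plus 3 SD, cut at about 20% in these data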;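 also: 0% = DMSO wells given NPY plus isoproterenol and 100% = isoproterenol alone without NPY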
#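 Material: HEK293 cells with Y1 receptor plus CNG channel; times: compound incubation 1 h at room temperature, readout 45 min post-stimulation; signal: fluorescence, membrane potential probe; read-out basis: fluorescence ratio normalized to % inhibition between controls; benchmarks: full-block control isoproterenol-only wells, zero-block control NPY plus isoproterenol wells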
# NPY2 pot ag = potentiators or agonists of human neuropeptide Y receptor Y2. P49146. cells expressing NPY-Y2, potentiator/agonist read-out. activation, % at 3.6 µM. hit rate 0.45% among 220,000; in the data active = activation above about 27%;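 also: cells stimulated with NPY near EC25 plus isoproterenol at EC100; 0% = vehicle plus submaximal agonist and 100% = vehicle plus saturating agonist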
# NPY-Y2 antag = NPY-Y2 (human) receptor antagonism. P49146. NPY-Y2 expressing cells, antagonist mode. inhibition, % at 2.7 µM. hit rate 0.99% among 140,000; in the data active = inhibition above about 17%;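 also: 0% = vehicle with agonist challenge and 100% = reference antagonist with challenge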
# NPY1 pot ag = potentiators or agonists of human neuropeptide Y receptor Y1 | P25929 | NPY-Y1 expressing cells, potentiator/agonist activation | activation, % at 3.6 µM | hit rate 0.37% among 220,000 | AID 1304; in the data active = activation above about 33%, passing the limit was not always enough;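 also: cells stimulated with NPY at EC10 then isoproterenol at EC100; 0% = low agonist plus stimulus and 100% = saturating agonist plus stimulus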
# Measles CPE = protection of cells from measles virus | hit rate 1.5% among 140,000 | protection (pct of control), % at 4 µM | Measles virus-infected cells, CPE protection, absorbance | AID 841; in the data active = protection mostly above about 24%, no sharp cut-off; inactive = mostly below about 26%
# Mdm2 ligase inh = Mdm2 E3 ligase (human) inhibition; AID 1230; signal enhancement, % at 5 µM; Q00987; cell-based MDM2 ubiquitination luciferase reporter, 2 h; 0 = plate control, 100 = twice control, blank-subtracted; hit rate 0.11% among 210,000;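 active = signal enhancement of 30% or more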;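 also: luminescence tracks abundance of the self-degrading MDM2-luciferase fusion protein; higher signal means inhibition of MDM2 E3 ligase activity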
# Target sequence (Q00987 whole entry, looked up, the tested form may be a part): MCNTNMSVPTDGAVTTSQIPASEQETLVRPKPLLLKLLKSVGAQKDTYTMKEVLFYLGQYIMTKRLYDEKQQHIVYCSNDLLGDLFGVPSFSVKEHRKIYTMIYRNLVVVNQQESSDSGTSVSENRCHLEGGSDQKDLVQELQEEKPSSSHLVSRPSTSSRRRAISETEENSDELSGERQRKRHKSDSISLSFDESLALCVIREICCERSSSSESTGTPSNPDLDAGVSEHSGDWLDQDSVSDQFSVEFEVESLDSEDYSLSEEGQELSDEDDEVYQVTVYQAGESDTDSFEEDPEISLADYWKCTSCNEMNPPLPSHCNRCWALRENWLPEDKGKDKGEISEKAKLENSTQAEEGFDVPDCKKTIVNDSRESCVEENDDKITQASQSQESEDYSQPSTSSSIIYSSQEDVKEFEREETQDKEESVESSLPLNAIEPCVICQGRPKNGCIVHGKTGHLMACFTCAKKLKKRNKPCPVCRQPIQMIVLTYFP
#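 test system = mammalian cells stably expressing self-ubiquitinating, self-degrading MDM2 E3–luciferase fusion | quantity = 2000 cells/well | incubation = cell settling 4 h, compound treatment 2 h, both 37 °C | signal = luminescence with SteadyLite reagent, 15 min at room temperature | evaluation = % enhancement relative to plate controls after blank subtraction | benchmarks = plate controls and plate blanks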
# An asterisk follows results filed as active; nt = no result shown. Most compounds without a hit are left out; they make up all but 2.8% or so of the library.
SMILES,NPY Y1 blocker,NPY2 pot ag,NPY-Y2 antag,NPY1 pot ag,Measles CPE,Mdm2 ligase inh
COc1ccc(CCNC(=O)COC(=O)c2cnc(C)cn2)cc1OC,-3,2,0,-10,7,31*
CCOC(=O)C1=C(C)NC(C)=C(C(=O)OCC)C1C(=O)OCC(=O)N(CC)C1CCS(=O)(=O)C1 (stereo unspecified),-2,-16,nt,-8,nt,-8
Cc1ccc(C(=O)c2c[nH]c(C(=O)NCc3cccnc3)c2)cc1,1,17,0,11,28*,-8
COc1ccc(-c2n[nH]c(C)c2-c2cnn(-c3ccccc3)c2)c(O)c1C,-2,-22,2,-8,15,-17
COc1ccc(C(=O)NN(C)c2nc(C(F)(F)F)nc3ccccc23)cc1,21*,-19,nt,-16,nt,-12
CCCNC(=O)CSCc1nc(-c2ccc(SC)cc2)oc1C,10,-17,nt,-4,nt,-14
COc1cc2c(cc1OC)-c1cc(Nc3ccc4c(c3)OCCO4)nc(=O)n1CC2,10,-22,12,-28,8,-6
COc1ccccc1OCC(O)Cn1c(=N)n(Cc2ccccc2)c2ccccc21 (stereo unspecified),27*,-26,39*,-55,7,-43
CSc1nnc(SCC#N)s1,nt,-26,nt,-9,nt,-14
Cc1ccc(NC(=O)c2ccc(CSc3nnc(C)s3)cc2)c(C)c1,0,-12,1,11,5,-20
C=CCc1ccccc1OCC(O)CN1CCN(Cc2ccc3c(c2)OCO3)CC1 (stereo unspecified),-16,87*,7,92*,11,-2
Cn1c(Cn2nnc3ccccc32)nnc1SCC(=O)Nc1nccs1,-4,-3,2,-13,5,-4
CCn1ncc(Br)c1C(=O)Nc1ccc(C(=O)OC(C)C)cc1,6,-26,4,-35,38*,-48
CC(=O)Nc1ccc(NC(=O)CCn2c(=S)oc3ccccc32)cc1,-2,-4,nt,13,nt,17
CCOC(=O)c1c(C)c2c(n1C)CCC/C2=N\O,39*,-16,32*,-45,6,5
CC(=O)NC(NC(=S)Nc1ccc(N=Nc2ccccc2)cc1)C(Cl)(Cl)Cl (stereo unspecified),-14,33,-8,46*,7,0
CCNC(=S)NNC(=O)C1CCCCC1,2,6,0,12,28*,4
COCc1nnc(NC(=O)CSc2ccc(C)cc2)s1,16,-21,9,-56,23*,0
c1ccc(CN2CCN(CCOCCOc3ccc4c(c3)CCC4)CC2)cc1,1,-5,nt,-10,nt,1
COP(=O)(OC)C(Nc1ccc([N+](=O)[O-])cc1)c1ccccc1 (stereo unspecified),nt,-7,nt,18,nt,-6
Cc1nc(NC(C)c2ccccc2)c2c3c(sc2n1)CCC3 (stereo unspecified),38*,-20,17*,-66,13,-16
CCc1c(O)cc(=O)n(-c2ccccc2)c1-c1ccccc1,-3,1,-2,-14,26*,-5
Cc1cc2nc(-c3cccnc3SCC(=O)NC(C)C)[nH]c2cc1C,0,-14,nt,-34,nt,-20
COc1cccc(N=c2oc3ccccc3cc2-c2nc3ccccc3[nH]2)c1,0,-20,7,8,12,-16
CCOC(=O)c1oc2cccc(OCC(O)CNC(C)C)c2c1C (stereo unspecified),-13,105*,2,111*,3,-30
SMILES,NPY Y1 blocker,NPY2 pot ag,NPY-Y2 antag,NPY1 pot ag,Measles CPE,Mdm2 ligase inh
COC(=O)c1cccc(C23CC4(C2)[C@H](CN(Cc2cccnc2)[C@@H]4c2ccccc2)C3c2ccccc2)c1 (stereo partly specified),nt,nt,nt,nt,nt,-1
Cc1ccc(OCCN2CCN(c3ncnc4sc(C)c(C)c34)CC2)cc1,9,5,13,-68,8,-18
CCC(C)(C)n1nnnc1CN1CCc2ccccc21,2,-2,6,-4,73*,-29
Cc1cc(N2CCC(C)CC2)nc(-c2ccccc2O)n1,nt,-20,nt,-1,nt,-12
CCN(CC)S(=O)(=O)c1ccc(Cl)c(C(=O)Oc2cccc(-c3cnc4ccccc4n3)c2)c1,2,2,2,-4,31*,-31
Cn1c(SCC(=O)O)nnc1-c1ccc2ncccc2c1,nt,5,nt,21,nt,-9
CCCCC(=O)Nc1ccccc1C(=O)N1CCOCC1,-7,-4,3,-5,37*,-7
CC(C)N(CCO)C(=O)CCc1nnc(Cc2cccc(C(F)(F)F)c2)o1,4,-20,nt,-4,nt,3
CCOC(=O)C1CCCN(C(=O)c2ccc(CNc3c(N4CCC(C)CC4)c(=O)c3=O)cc2)C1 (stereo unspecified),2,1,7,-2,6,92*
CC(COC(=O)c1ccccc1)(COC(=O)c1ccccc1)/[N+]([O-])=C/c1ccccc1,21*,-10,18*,-14,24,-3
COc1ccc(-n2nc(C(=O)NCC(=O)NCc3ccc(F)cc3)c3ccccc3c2=O)c(OC)c1,2,-8,0,-4,87*,-6
CCCn1c(SCC(=O)Nc2cc(S(=O)(=O)N(C)C)ccc2OC)n[nH]c1=O,-2,4,nt,-11,nt,2
CC(C)CC(c1nnnn1C1CCCCC1)N1CCN(c2ncccn2)CC1 (stereo unspecified),5,5,2,-16,4,-17
COCCCNC(=O)c1ccc(C(=O)NCCCOC)cc1,1,1,0,8,5,0
CCOC(=O)C1CCCN(C(=O)c2cnn3c(C(F)F)cc(-c4ccc(C)cc4)nc23)C1 (stereo unspecified),30*,-1,26*,-33,16,-23
COC(=O)c1cc(NC(=O)CC2SCCNC2=O)cc(C(=O)OC)c1 (stereo unspecified),-1,-5,1,-16,48*,3
CCOC(=O)C1CCN(C(=O)CCS(=O)(=O)c2ccc3c(c2)CCN3C(=O)CC)CC1,-1,15,nt,26,nt,-8
Nc1ccc(C(=O)Nc2cccc(N)c2)cc1,nt,2,nt,-4,nt,-3
CC(C)Cc1nc2oc3c(N4CCN(CCO)CC4)ncnc3c2c2c1CCCC2,9,3,17*,-10,9,-31
C/C=C(/C)C(=O)O[C@@H]1[C@H](OC(=O)C=C(C)C)c2c(ccc3ccc(=O)oc23)OC1(C)C,6,4,4,2,4,nt

# Screening results from PubChem BioAssay.
